Read-outs that look alike come from different tables or passages of the source.
Tests used:
[1] = test system: BJ-1 normal human skin fibroblast cells; assay: Cytotoxicity on normal cells, LDH release assay, BJ-1; assay type: cell-based; conditions: for IC50: Homo sapiens, Skin fibroblast, 48 h, read-out: IC50 (μM) ± SD BJ-1; for toxic activity on healthy cells BJ-1: BJ-1 normal cells, LDH assay
Summary of the method: (§1)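 Cells were kept in RPMI-1640 with 10% heat-inactivated FBS and penicillin/streptomycin at 37 °C in 5% CO2. They were seeded at 1 × 10^4 per well, grown 18 h, then exposed to graded concentrations for 48 h, with doxorubicin as positive control. LDH was read in supernatant and in Triton X-100 lysate by kinetic A340 over 1 min, using pH 7.5 phosphate with 4.6 mM pyruvate and 0.4 mg mL−1 NADH. % release = released/total. Three experiments in triplicate; IC50 by probit analysis.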

[2] = test system: HCT-116 (human colorectal carcinoma) cells; assay: Antiproliferative activity, LDH release assay, HCT-116; assay type: cell-based; conditions: HCT-116, 48 h, read-out: IC50 (μM) ± SD HCT-116
Summary of the method: as §1

[3] = test system: MCF-7 (human breast adenocarcinoma) cells; assay: Antiproliferative activity, LDH release assay, MCF-7; assay type: cell-based; conditions: MCF7, 48 h, read-out: IC50 (μM) ± SD MCF-7
Summary of the method: as §1

[4] = target: ERK1 (extracellular signal-regulated kinase 1) (Homo sapiens, UniProt P27361); assay: ERK1 kinase assay; assay type: biochemical
Sequence of ERK1 (extracellular signal-regulated kinase 1) (P27361 whole entry): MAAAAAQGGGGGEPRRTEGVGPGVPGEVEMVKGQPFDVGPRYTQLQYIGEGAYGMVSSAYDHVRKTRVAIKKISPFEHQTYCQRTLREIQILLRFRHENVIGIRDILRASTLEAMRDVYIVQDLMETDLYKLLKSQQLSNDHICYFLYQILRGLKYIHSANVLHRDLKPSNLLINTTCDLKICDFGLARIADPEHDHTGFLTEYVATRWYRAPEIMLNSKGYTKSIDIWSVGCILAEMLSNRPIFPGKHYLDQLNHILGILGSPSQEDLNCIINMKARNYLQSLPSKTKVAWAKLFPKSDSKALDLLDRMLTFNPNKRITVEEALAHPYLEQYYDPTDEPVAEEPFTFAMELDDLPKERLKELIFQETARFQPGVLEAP

[5] = target: histone deacetylase 1 (HDAC1) (Homo sapiens, UniProt Q13547); assay: Fluorogenic HDAC1 inhibition assay; assay type: biochemical
Sequence of histone deacetylase 1 (HDAC1) (Q13547 whole entry): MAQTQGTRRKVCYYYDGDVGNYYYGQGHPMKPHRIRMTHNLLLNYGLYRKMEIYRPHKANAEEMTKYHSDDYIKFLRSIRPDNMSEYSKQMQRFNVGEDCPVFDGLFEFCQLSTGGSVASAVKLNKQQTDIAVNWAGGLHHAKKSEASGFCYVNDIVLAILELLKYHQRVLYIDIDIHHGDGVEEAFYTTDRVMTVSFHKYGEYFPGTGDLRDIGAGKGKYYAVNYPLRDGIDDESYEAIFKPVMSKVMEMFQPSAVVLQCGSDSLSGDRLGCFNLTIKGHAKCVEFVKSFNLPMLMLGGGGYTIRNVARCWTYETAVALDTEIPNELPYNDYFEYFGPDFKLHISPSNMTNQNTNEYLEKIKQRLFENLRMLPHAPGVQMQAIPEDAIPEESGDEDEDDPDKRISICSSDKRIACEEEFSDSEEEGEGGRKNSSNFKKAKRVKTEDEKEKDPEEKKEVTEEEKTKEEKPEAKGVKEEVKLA

[6] = test system: Ehrlich ascites carcinoma (EAC) cells; assay: Ehrlich ascites carcinoma; assay type: in vivo, female BALB/c mice; conditions: EAC-bearing mice; for total volume of collected ascitic fluid: i.p. 2 mg kg^−1 twice weekly × 2 weeks; for Avg. volume of ascitic fluid (mL) [packed cell volume] / Viable cell count (×10^6 cells per mL) / Cell-growth inhibition (%): i.p. 2 mg kg^−1 × 2 weeks; for Avg. volume of ascitic fluid (mL) [packed cell volume]: EAC control 10.5; for Viable cell count (×10^6 cells per mL): trypan blue, EAC control 33; for Cell-growth inhibition (%): vs EAC control viable cell count
Summary of the method: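 Female BALB/c mice (25 ± 3 g) received 1 × 10^6 EAC cells i.p. in 100 μL PBS (>95% trypan-blue viability). On day 3, mice were grouped (n = 8). Dosing was i.p.: test compound 2 mg kg−1 twice weekly × 2 weeks, DMSO vehicle, or doxorubicin 2 mg kg−1 once weekly. Endpoint: ascitic volume measured, fluid spun 1200×g for 10 min, viable cells counted by 0.4% trypan blue on a hemocytometer. Growth inhibition = (control − treated)/control × 100.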

MCF-7 cells [7] = assay: Apoptosis assay, Annexin V-FITC/PI flow cytometry; assay type: cell-based, human; conditions: MCF-7, 48 h
[8] = target: epidermal growth factor receptor (EGFR) (Homo sapiens, UniProt P00533); assay: EGFR kinase inhibition assay; assay type: biochemical
Sequence of epidermal growth factor receptor (EGFR) (P00533 25-1210): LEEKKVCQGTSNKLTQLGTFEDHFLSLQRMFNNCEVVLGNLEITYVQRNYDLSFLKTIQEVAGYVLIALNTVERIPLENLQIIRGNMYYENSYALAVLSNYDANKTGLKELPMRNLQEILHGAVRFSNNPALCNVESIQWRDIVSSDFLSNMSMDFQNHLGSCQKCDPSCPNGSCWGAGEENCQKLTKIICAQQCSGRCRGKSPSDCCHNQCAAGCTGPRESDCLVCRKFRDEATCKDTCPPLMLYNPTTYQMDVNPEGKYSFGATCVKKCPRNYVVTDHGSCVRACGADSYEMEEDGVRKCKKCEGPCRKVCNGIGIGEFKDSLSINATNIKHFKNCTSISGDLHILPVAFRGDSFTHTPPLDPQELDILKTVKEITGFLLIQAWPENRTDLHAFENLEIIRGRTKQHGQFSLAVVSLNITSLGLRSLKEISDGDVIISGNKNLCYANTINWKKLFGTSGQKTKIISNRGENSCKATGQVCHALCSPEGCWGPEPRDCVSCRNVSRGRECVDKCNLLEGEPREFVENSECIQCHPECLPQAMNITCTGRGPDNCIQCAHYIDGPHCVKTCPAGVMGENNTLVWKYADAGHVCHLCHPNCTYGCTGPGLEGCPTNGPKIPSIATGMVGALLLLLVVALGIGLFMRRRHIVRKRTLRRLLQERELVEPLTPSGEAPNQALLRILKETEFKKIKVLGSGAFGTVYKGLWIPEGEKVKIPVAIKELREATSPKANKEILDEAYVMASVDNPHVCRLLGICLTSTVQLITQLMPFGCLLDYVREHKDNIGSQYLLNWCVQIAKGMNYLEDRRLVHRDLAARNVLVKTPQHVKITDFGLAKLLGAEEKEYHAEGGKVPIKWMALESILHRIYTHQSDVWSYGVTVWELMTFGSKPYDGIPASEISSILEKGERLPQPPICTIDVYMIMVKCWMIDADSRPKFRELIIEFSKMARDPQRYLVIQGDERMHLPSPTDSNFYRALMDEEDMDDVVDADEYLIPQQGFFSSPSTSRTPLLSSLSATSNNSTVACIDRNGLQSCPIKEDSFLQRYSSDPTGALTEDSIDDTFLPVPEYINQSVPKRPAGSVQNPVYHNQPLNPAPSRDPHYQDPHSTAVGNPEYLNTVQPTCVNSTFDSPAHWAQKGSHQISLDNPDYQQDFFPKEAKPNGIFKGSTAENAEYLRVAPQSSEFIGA

MCF-7 cells [9] = assay: Cell-cycle analysis by flow cytometry; assay type: cell-based, human; conditions: MCF-7, 48 h; control 10.98%
[10] = test system: Ehrlich solid carcinoma (ESC); assay: Ehrlich solid carcinoma; assay type: in vivo, male BALB-c mice; conditions: intratumoral 2 mg kg^−1, two doses weekly for two weeks

| SMILES | IC50 [1] [µM] | IC50 [2] [µM] | IC50 [3] [µM] | also measured |
| --- | --- | --- | --- | --- |
| CCn1c(C)c(N=Nc2ccc([N+](=O)[O-])cc2[N+](=O)[O-])sc1=NN=C(C)c1c(O)c2ccccc2oc1=O [3f, 3-(-1-((-5-(-(2,4-Dinitrophenyl)diazenyl)-3-ethyl-4-methylthiazol-2(3H)-ylidene)hydrazono)ethyl)-4-hydroxy-2H-chromen-2-one] | 25.6 ± 2.5 | 2.9 ± 0.2 | 2.6 ± 0.1 | – |
| CCn1c(C)c(N=Nc2ccc(Br)cc2)sc1=NN=C(C)c1c(O)c2ccccc2oc1=O [3o, 3-(-1-((-5-(-(4-Bromophenyl)diazenyl)-3-ethyl-4-methylthiazol-2(3H)-ylidene)hydrazono)ethyl)-4-hydroxy-2H-chromen-2-one] | > 500 | 29.8 ± 2.5 | 22.9 ± 2.3 | toxic activity on healthy cells BJ-1 [1]: non-significant toxic activities |
| CC(=NN=c1sc(N=Nc2ccc(F)cc2)c(C)n1C)c1c(O)c2ccccc2oc1=O [3h, 3-(-1-((-5-(-(4-Fluorophenyl)diazenyl)-3,4-dimethylthiazol-2(3H)-ylidene)hydrazono)ethyl)-4-hydroxy-2H-chromen-2-one] | 27.5 ± 2.5 | 3 ± 0.2 | 2.8 ± 0.2 | – |
| CCn1c(C)c(N=Nc2ccc(OC)cc2)sc1=NN=C(C)c1c(O)c2ccccc2oc1=O [3c, 3-(1-((-3-Ethyl-5-(-(4-methoxyphenyl)diazenyl)-4-methylthiazol-2(3H)-ylidene) hydrazono)ethyl)-4-hydroxy-2H-chromen-2-one] | 27 ± 2.1 | 3.1 ± 0.1 | 2.6 ± 0.1 | – |
| CC(=NN=c1[nH]c(C)c(N=Nc2ccc(Cl)cc2)s1)c1c(O)c2ccccc2oc1=O [3j, 3-(-1-((-5-(-(4-Chlorophenyl)diazenyl)-4-methylthiazol-2(3H)-ylidene)hydrazono)ethyl)-4-hydroxy-2H-chromen-2-one] | 27 ± 2.3 | 12.7 ± 1.2 | 3.1 ± 0.2 | – |
| COc1ccc(N=Nc2sc(=NN=C(C)c3c(O)c4ccccc4oc3=O)n(C)c2C)cc1 [3b, 4-Hydroxy-3-(-1-((-5-(-(4-methoxyphenyl)diazenyl)-3,4-dimethylthiazol-2(3H)-ylidene) hydrazono)ethyl)-2H-chromen-2-one] | 27 ± 2.2 | 2.6 ± 0.1 | 5 ± 0.2 | – |
| CC(=NN=c1sc(N=Nc2ccc(Cl)cc2)c(C)n1C)c1c(O)c2ccccc2oc1=O [3k, 3-(-1-((-5-(-(4-Chlorophenyl)diazenyl)-3,4-dimethylthiazol-2(3H)-ylidene)hydrazono)ethyl)-4-hydroxy-2H-chromen-2-one] | 25.8 ± 2.1 | 11.6 ± 1.1 | 5.4 ± 0.3 | – |
| CCn1c(C)c(N=Nc2ccc(Cl)cc2)sc1=NN=C(C)c1c(O)c2ccccc2oc1=O [3l, 3-(-1-((-5-(-(4-Chlorophenyl)diazenyl)-3-ethyl-4-methylthiazol-2(3H)-ylidene)hydrazono)ethyl)-4-hydroxy-2H-chromen-2-one] | 26.2 ± 2.4 | 2.8 ± 0.1 | 4.8 ± 0.3 | – |
| CC(=NN=c1[nH]c(C)c(N=Nc2ccc(F)cc2)s1)c1c(O)c2ccccc2oc1=O [3g, 3-(-1-((-5-(-(4-Fluorophenyl)diazenyl)-4-methylthiazol-2(3H)-ylidene)hydrazono)ethyl)-4-hydroxy-2H-chromen-2-one] | 30.6 ± 3.3 | 2.8 ± 0.2 | 2.9 ± 0.2 | – |
| CC(=NN=c1[nH]c(C)c(N=Nc2ccc([N+](=O)[O-])cc2[N+](=O)[O-])s1)c1c(O)c2ccccc2oc1=O [3d, 3-(-1-((-5-(-(2,4-Dinitrophenyl)diazenyl)-4-methylthiazol-2(3H)-ylidene)hydrazono)ethyl)-4-hydroxy-2H-chromen-2-one] | 26.7 ± 2.3 | 2.8 ± 0.1 | 5.1 ± 0.2 | – |
| Cc1cc(Nc2ncc3c(n2)N(C)C(=O)N(c2cc(NC(=O)c4cccc(C(F)(F)F)c4)ccc2C)C3)n(C)n1 [pluripotin, reference compound] | – | – | – | IC50 ([4]; read-out: ERK inhibition IC50): 0.171 ± 0.006 µM |
| CC(=NN=c1[nH]c(C)c(N=Nc2ccc(Br)cc2)s1)c1c(O)c2ccccc2oc1=O [3m, 3-(-1-((-5-(-(4-Bromophenyl)diazenyl)-4-methylthiazol-2(3H)-ylidene)hydrazono)ethyl)-4-hydroxy-2H-chromen-2-one] | > 500 | 33.8 ± 3.1 | 12.7 ± 1.1 | IC50 [5]: 1.01 ± 0.034 µM; total volume of collected ascitic fluid [6]: significant reduction; Avg. volume of ascitic fluid (mL) [packed cell volume] [6]: 6 mL; Viable cell count (×10^6 cells per mL) [6]: 13 ×10^6 cells per mL; Cell-growth inhibition (%) [6]: 60.61%; IC50 [4]: 0.339 ± 0.013 µM; late apoptosis (MCF-7 cells [7]; control 0.14%): 5.57%; early apoptosis (MCF-7 cells [7]; control 0.61%): 14.67%; necrosis (MCF-7 cells [7]; control 2.16%): 3.51%; toxic activity on healthy cells BJ-1 [1]: non-significant toxic activities; IC50 [8]: 0.08 ± 0.003 µM; cells in the G2/M phase (MCF-7 cells [9]): 29.71%; tumor volume of Ehrlich solid carcinoma [10]: reduced to a level comparable to that of the doxorubicin group |
| COc1ccc(N=Nc2sc(=NN=C(C)c3c(O)c4ccccc4oc3=O)[nH]c2C)cc1 [3a, 4-Hydroxy-3-(-1-((-5-(-(4-methoxyphenyl)diazenyl)-4-methylthiazol-2(3H)-ylidene) hydrazono)ethyl)-2H-chromen-2-one] | 24.8 ± 2.1 | 3.2 ± 0.1 | 3.1 ± 0.1 | – |
| CCn1c(C)c(N=Nc2ccc(F)cc2)sc1=NN=C(C)c1c(O)c2ccccc2oc1=O [3i, 3-(-1-((-3-Ethyl-5-(-(4-fluorophenyl)diazenyl)-4-methylthiazol-2(3H)-ylidene)hydrazono)ethyl)-4-hydroxy-2H-chromen-2-one] | 34.3 ± 2.5 | 3.1 ± 0.2 | 3 ± 0.1 | – |
| COc1cccc2c1C(=O)c1c(O)c3c(c(O)c1C2=O)C[C@@](O)(C(=O)CO)C[C@@H]3O[C@H]1C[C@H](N)[C@H](O)[C@H](C)O1 [Doxorubicin, reference compound] | 32.1 ± 3.1 | 6.5 ± 0.5 | 5.6 ± 0.3 | Avg. volume of ascitic fluid (mL) [packed cell volume] [6]: 4 mL; Viable cell count (×10^6 cells per mL) [6]: 9 ×10^6 cells per mL; Cell-growth inhibition (%) [6]: 72.72% |
| CC(=NN=c1sc(N=Nc2ccc(Br)cc2)c(C)n1C)c1c(O)c2ccccc2oc1=O [3n, 3-(-1-((-5-(-(4-Bromophenyl)diazenyl)-3,4-dimethylthiazol-2(3H)-ylidene)hydrazono)ethyl)-4-hydroxy-2H-chromen-2-one] | > 500 | 31.8 ± 3.3 | 12.3 ± 1.2 | IC50 [5]: 3.88 ± 0.131 µM; total volume of collected ascitic fluid [6]: significant reduction; Avg. volume of ascitic fluid (mL) [packed cell volume] [6]: 8 mL; Viable cell count (×10^6 cells per mL) [6]: 22 ×10^6 cells per mL; Cell-growth inhibition (%) [6]: 33.33%; toxic activity on healthy cells BJ-1 [1]: non-significant toxic activities; IC50 [8]: 0.35 ± 0.011 µM; tumor volume of Ehrlich solid carcinoma [10]: more significant in the group administered with compound 3m than in the group administered with compound 3n |

From paper PMC12423761 (RSC Advances, 2025)
